ChEMBL document CHEMBL4699573, “Design, Synthesis, and Pharmacological Evaluation of Analogues Derived from the PLEV Tetrapeptide as Protein-Protein Interaction Modulators of Voltage-Gated Sodium Channel 1.6” (J Med Chem, 2020)
Residues, ends and D or L forms follow the SMILES beside them. *: point of attachment. Adamantane1carbonyl = O=C(C12CC3CC(CC(C3)C1)C2)*; OtBu = CC(C)(C)O*

What was measured:
[1] = molecular target: T1, Sodium channel protein type 8 subunit alpha (Homo sapiens, UniProt Q9UQD0); experiment: Modulation of recombinant human Nav1.6 C-terminal tail (1763 to 1976 residues) expressed in HEK293 cells assessed as peak current density at 30 uM incubated for 30 mins by whole cell patch clamp electrophysiology assay (reference value: -50.1 +/- 3.1 pA/pF); type: cell-based
Procedure, shortened: (§1)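 Stable HEK-Nav1.6 cells without FGF14, incubated at least 30 min in extracellular solution (mM: 140 NaCl, 3 KCl, 1 MgCl2, 1 CaCl2, 10 HEPES, 10 glucose, pH 7.3) with compound (10 or 30 μM) or 0.1% DMSO. Whole-cell recording with Cs-methanesulfonate/EGTA/NaCl/HEPES pipette solution, 70–80% compensation. Steps −100 to +60 mV; tau measured at −10 mV. Student's t-test.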

[2] = molecular target: T1, Sodium channel protein type 8 subunit alpha; experiment: Modulation of recombinant human Nav1.6 C-terminal tail (1763 to 1976 residues) expressed in HEK293 cells assessed as half activation voltage at 10 uM incubated for 30 mins by whole cell patch clamp electrophysiology assay (reference value: -25.4 +/- 1 mV); type: cell-based; procedure, shortened: as §1
[3] = molecular target: T2, Fibroblast growth factor 14/SCN8A (Homo sapiens) (UniProt Q9UQD0+Q92915); experiment: (§2) Modulation of recombinant human Nav1.6 C-terminal tail (1763 to 1976 residues) -FGF14 (64 to 252 residues) protein-protein interaction expressed in HEK293 cells assessed as long-term inactivation at depolarization cycle 4 at 10 uM incubated for 30 mins by cell patch clamp electrophysiology assay (reference value: 0.98 +/- 0.06); type: cell-based; conditions: filed as modulator
[4] = molecular target: T3, Fibroblast growth factor 14 (Homo sapiens) (UniProt Q92915); experiment: Binding affinity to human recombinant FGF14 expressed in Escherichia coli BL21 assessed as association rate constant by SPR analysis; conditions: filed as modulator
T3 sequence (whole entry): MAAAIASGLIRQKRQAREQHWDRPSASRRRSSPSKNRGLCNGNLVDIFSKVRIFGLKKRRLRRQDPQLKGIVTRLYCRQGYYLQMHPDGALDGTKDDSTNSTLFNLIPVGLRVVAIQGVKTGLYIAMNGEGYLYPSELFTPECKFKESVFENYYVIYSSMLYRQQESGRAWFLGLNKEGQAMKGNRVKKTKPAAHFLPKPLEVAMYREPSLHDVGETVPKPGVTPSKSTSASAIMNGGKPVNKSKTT
Procedure, shortened: (§3)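 Biacore T100 runs with FGF14 (17,896 RU) or Nav1.6 C-tail (6,800 RU) amine-coupled on CM5 at pH 5.5. Compounds at 0.195–200 μM in PBS, 0.005% Tween-20, 2% DMSO; 50 μL/min at 25 °C. 120 s association, 150 s dissociation, DMSO calibration, blank subtraction. Rates from a Langmuir 1:1 fit; KD averages the kinetic and steady-state values. At least duplicate experiments.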

[5] = molecular target: T1, Sodium channel protein type 8 subunit alpha; experiment: Modulation of recombinant human Nav1.6 C-terminal tail (1763 to 1976 residues) expressed in HEK293 cells assessed as change in time constant of fast inactivation at 10 uM incubated for 30 mins by whole cell patch clamp electrophysiology assay (reference value: 1.22 +/- 0.07 ms); type: cell-based; conditions: filed as modulator; procedure, shortened: as §1
[6] = molecular target: T2, Fibroblast growth factor 14/SCN8A (Homo sapiens); experiment: as §2, with “1976 residues)-FGF14” for “1976 residues) -FGF14”, “cycle 2” for “cycle 4”, “value: 1” for “value: 0.98”, “+/- 0.02)” for “+/- 0.06)”; type: cell-based; conditions: filed as modulator
Procedure, shortened: (§4)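 HEK-Nav1.6 cells transiently transfected with FGF14 using Lipofectamine 2000, then exposed at least 30 min to 10 μM compound or 0.1% DMSO in the pH 7.3 HEPES extracellular solution. Whole-cell patch clamp with Cs-methanesulfonate internal solution, 70–80% capacitance and series-resistance compensation. Test steps from −100 to +60 mV. Student's t-test used.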

[7] = molecular target: T2, Fibroblast growth factor 14/SCN8A (Homo sapiens); experiment: as §2, with “1976 residues)-FGF14” for “1976 residues) -FGF14”, “cycle 3” for “cycle 4”, “value: 0.99” for “value: 0.98”, “+/- 0.04)” for “+/- 0.06)”; type: cell-based; conditions: filed as modulator; procedure, shortened: as §4
HEK293 = experiment: Modulation of recombinant human FGF141b (1 to 252 residues)-recombinant human Nav1.6 C-terminal tail (1763 to 1976 residues) protein-protein interaction expressed in HEK293 cells measured at 2 mins interval for 20 mins by split-luciferase complementation assay relative to control; type: cell-based; conditions: filed as modulator, time min 2-20
Procedure, shortened: (§5)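 Double-stable HEK293 line expressing CLuc-FGF14 and CD4-Nav1.6-C-tail-NLuc, kept on G418 and puromycin. Cells seeded for 24 h, then given compound for 1 h in serum-free, phenol red-free DMEM/F12 with a final 0.5% DMSO: 50 μM for screening, 0.25–100 μM over eight concentrations for dose-response; n = 4. D-luciferin added and read every 2 min for 20 min at 37 °C. Peak luminescence expressed as percent of per-plate DMSO mean (n = 32). IC50 from four-parameter nonlinear fit. At least 3 experiments.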

[8] = molecular target: T1, Sodium channel protein type 8 subunit alpha; experiment: Modulation of recombinant human Nav1.6 C-terminal tail (1763 to 1976 residues) expressed in HEK293 cells assessed as long-term inactivation at depolarization cycle 4 at 10 uM incubated for 30 mins by whole cell patch clamp electrophysiology assay (reference value: 0.75 +/- 0.05); type: cell-based; conditions: filed as modulator
[9] = molecular target: T2, Fibroblast growth factor 14/SCN8A (Homo sapiens); experiment: Modulation of recombinant human Nav1.6 C-terminal tail (1763 to 1976 residues)-FGF14 (64 to 252 residues) protein-protein interaction expressed in HEK293 cells assessed as change in time constant of inactivation at 10 uM incubated for 30 mins by cell patch clamp electrophysiology assay (reference value: 1.58 +/- 0.18 ms); type: cell-based; conditions: filed as modulator; procedure, shortened: as §4
[10] = molecular target: T3, Fibroblast growth factor 14 (Homo sapiens); experiment: Binding affinity to human recombinant FGF14 expressed in Escherichia coli BL21 assessed as dissociation rate constant by SPR analysis; conditions: filed as modulator; procedure, shortened: as §3
[11] = Modulation of recombinant human FGF141b (1 to 252 residues)-recombinant human Nav1.6 C-terminal tail (1763 to 1976 residues) protein-protein interaction expressed in HEK293 cells measured at 2 mins interval for 20 mins by split-luciferase complementation assay; type: cell-based; procedure, shortened: as §5
[12] = molecular target: T1, Sodium channel protein type 8 subunit alpha; experiment: Modulation of recombinant human Nav1.6 C-terminal tail (1763 to 1976 residues) expressed in HEK293 cells assessed as long-term inactivation at depolarization cycle 3 at 10 uM incubated for 30 mins by whole cell patch clamp electrophysiology assay (reference value: 0.76 +/- 0.05); type: cell-based; conditions: filed as modulator

T2 sequence (Q9UQD0 whole entry, looked up, one chain of several, the tested form may be a part): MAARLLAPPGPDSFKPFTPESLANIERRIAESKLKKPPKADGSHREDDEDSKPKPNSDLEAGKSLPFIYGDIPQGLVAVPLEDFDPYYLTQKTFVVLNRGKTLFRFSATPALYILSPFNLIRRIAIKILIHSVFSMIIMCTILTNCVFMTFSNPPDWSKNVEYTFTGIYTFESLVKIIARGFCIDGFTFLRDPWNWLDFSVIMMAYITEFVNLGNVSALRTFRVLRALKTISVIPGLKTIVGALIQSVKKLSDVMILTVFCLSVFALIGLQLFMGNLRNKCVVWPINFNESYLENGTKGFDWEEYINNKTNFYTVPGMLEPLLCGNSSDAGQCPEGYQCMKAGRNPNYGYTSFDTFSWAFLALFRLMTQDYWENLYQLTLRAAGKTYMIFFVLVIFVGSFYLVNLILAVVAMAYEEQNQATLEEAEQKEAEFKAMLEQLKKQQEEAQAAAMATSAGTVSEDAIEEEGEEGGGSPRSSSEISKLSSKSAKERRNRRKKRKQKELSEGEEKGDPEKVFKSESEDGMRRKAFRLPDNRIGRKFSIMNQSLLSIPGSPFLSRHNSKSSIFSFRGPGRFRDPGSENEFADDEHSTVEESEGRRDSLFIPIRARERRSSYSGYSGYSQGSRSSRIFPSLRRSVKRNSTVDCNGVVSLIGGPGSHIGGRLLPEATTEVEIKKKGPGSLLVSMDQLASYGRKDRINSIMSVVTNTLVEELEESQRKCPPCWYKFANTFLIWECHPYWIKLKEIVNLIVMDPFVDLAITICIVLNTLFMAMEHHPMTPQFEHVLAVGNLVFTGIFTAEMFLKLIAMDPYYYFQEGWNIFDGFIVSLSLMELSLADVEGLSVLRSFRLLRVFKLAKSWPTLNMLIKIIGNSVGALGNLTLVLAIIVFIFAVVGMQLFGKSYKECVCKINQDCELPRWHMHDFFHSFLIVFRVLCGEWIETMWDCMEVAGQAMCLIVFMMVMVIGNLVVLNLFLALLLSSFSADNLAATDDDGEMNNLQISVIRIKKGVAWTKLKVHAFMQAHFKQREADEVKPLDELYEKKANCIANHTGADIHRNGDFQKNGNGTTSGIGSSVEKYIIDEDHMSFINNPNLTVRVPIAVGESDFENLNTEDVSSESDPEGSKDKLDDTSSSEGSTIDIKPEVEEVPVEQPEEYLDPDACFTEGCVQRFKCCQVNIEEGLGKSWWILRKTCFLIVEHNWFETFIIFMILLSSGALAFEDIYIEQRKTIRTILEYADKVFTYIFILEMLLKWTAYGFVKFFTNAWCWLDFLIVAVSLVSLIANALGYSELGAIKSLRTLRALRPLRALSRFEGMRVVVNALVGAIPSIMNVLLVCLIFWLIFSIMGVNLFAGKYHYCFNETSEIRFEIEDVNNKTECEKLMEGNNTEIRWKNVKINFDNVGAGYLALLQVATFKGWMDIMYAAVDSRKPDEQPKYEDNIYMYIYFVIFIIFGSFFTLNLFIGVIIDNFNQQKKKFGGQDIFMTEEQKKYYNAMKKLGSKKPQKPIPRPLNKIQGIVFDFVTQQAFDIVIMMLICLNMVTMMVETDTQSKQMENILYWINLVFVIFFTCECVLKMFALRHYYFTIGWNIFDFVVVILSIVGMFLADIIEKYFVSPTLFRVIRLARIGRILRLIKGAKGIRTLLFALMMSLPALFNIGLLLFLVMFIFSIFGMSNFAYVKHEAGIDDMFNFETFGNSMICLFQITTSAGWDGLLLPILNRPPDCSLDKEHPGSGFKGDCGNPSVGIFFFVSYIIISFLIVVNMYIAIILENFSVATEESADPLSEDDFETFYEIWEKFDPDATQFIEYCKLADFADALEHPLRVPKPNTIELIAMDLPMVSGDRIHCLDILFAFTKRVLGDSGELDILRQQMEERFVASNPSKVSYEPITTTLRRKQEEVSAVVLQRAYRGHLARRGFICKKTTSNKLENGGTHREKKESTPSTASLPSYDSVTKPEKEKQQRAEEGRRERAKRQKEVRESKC
T1 sequence (Q9UQD0 whole entry, looked up, the tested form may be a part): as the sequence (Q9UQD0 whole entry, looked up, one chain of several, the tested form may be a part) above

With `COC(=O)[C@@H](NC(=O)[C@H](CCC(=O)OC(C)(C)C)NC(=O)[C@H](CC(C)C)NC(=O)[C@@H]1CCCN1C(=O)C12CC3CC(CC(C3)C1)C2)C(C)C` (Adamantane1carbonyl-PLE(OtBu)V-OMe) the Activity [1] was -17.9 pA/pF, the Activity [2] was -16.9 mV and the Activity [3] was 0.75. The K [4] was 4.66 10^3/M/s, the K [5] was 1.45 ms and the Activity [6] was 0.86. For the same compound, the Activity [7] was 0.81, the Efficacy (HEK293) was 96.1% and the Activity [8] was 0.7. For the same compound, the K [9] was 1 ms, the K [10] was 9.33 10^-3/s and the IC50 [11] was 20.4 µM. For the same compound, the Activity [12] was 0.76.
